Test results reported in ChEMBL document CHEMBL3351523 (Bioorg Med Chem, 2014).

Experiments:
[1] = Cytotoxicity against mock-infected human MT4 cells after 96 hrs by MTT assay; type: cell-based
Procedure, shortened: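 Exponentially growing MT-4 cells were seeded at 1 × 10^5 cells/mL in RPMI-1640 with 10% FBS and held at 37 °C, 5% CO2 with serial compound dilutions. Viability was read by MTT after 96 h. CC50 from linear regression against untreated controls.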

[2] = system: Human immunodeficiency virus 1; experiment: Antiviral activity against HIV1 infected in human MT4 cells assessed as inhibition of virus-induced cytopathogenicity after 4 days by MTT assay; type: functional, organism-based; details: Human immunodeficiency virus 1, MT4, 96 h
Procedure, shortened: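 MT-4 cells (1 × 10^4/well in RPMI) were infected acutely with HIV-1 IIIB, 100 CCID50 (m.o.i. 0.01), with serial dilutions from 100 µM, 1:5. After 4 days at 37 °C, protection from virus-induced cytopathogenicity was read by MTT. EC50 came from linear regression against untreated controls.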

[3] = Cytotoxicity against mock-infected MDBK cells after 48 to 96 hrs by MTT assay; type: cell-based, Bos taurus; details: cattle
Procedure, shortened: (§1)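 Mock-infected MDBK (6 × 10^5 cells/mL; MEM-E, 10% horse serum, 1 mM pyruvate) or BHK (1 × 10^6 cells/mL; MEM-E, 10% FBS) cells were incubated at 37 °C, 5% CO2 with serial dilutions from 100 µM, 1:5. Viability by MTT after 48–96 h. CC50 from linear regression against untreated controls.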

[4] = system: Bovine viral diarrhea virus 1; experiment: Antiviral activity against Bovine viral diarrhea virus infected in MDBK cells assessed as inhibition of virus-induced cytopathogenicity after 3 to 4 days by MTT assay; type: functional, organism-based; details: Bovine viral diarrhea virus isolates and strains
[5] = Cytotoxicity against mock-infected BHK21 cells after 48 to 96 hrs by MTT assay; type: functional; details: Mesocricetus auratus, BHK-21; procedure, shortened: as §1
Yellow fever virus = experiment: Antiviral activity against Yellow fever virus infected in BHK21 cells assessed as inhibition of virus-induced cytopathogenicity after 3 to 4 days by MTT assay; type: functional, organism-based; details: BHK-21
Reovirus sp. = experiment: Antiviral activity against Reovirus type-1 infected in BHK21 cells assessed as inhibition of virus-induced cytopathogenicity after 3 to 4 days by MTT assay; type: functional, organism-based; details: BHK-21
[6] = Cytotoxicity against mock-infected african green monkey Vero 76 cells after 48 to 96 hrs by MTT assay; type: cell-based; details: chlorocebus sabaeus, mock-infected Vero 76 cells
Coxsackievirus B5 = experiment: Antiviral activity against Coxsackievirus B5 infected in african green monkey Vero 76 cells assessed as reduction in plaque number after 3 days by plaque reduction assay; type: functional, organism-based; details: Enterovirus B, 72 h
Poliovirus 1 = experiment: Antiviral activity against Poliovirus type 1 Sabin strain infected in african green monkey Vero 76 cells assessed as reduction in plaque number after 2 days by plaque reduction assay; type: functional, organism-based; details: Enterovirus C, 48 h
[7] = system: Respiratory syncytial virus; experiment: Antiviral activity against Respiratory syncytial virus infected in african green monkey Vero 76 cells assessed as reduction in plaque number after 5 days by plaque reduction assay; type: functional, organism-based; details: human respiratory syncytial virus, 120 h
[8] = system: Vesicular stomatitis virus; experiment: Antiviral activity against Vesicular stomatitis virus infected in african green monkey Vero 76 cells assessed as reduction in plaque number after 2 days by plaque reduction assay; type: functional, organism-based; details: 48 h
Vaccinia virus = experiment: Antiviral activity against Vaccinia Virus infected in african green monkey Vero 76 cells assessed as reduction in plaque number after 3 days by plaque reduction assay; type: functional, organism-based; details: Orthopoxvirus vaccinia, 72 h
Human alphaherpesvirus 1 = experiment: Antiviral activity against HSV1 infected in african green monkey Vero 76 cells assessed as reduction in plaque number after 3 days by plaque reduction assay; type: functional, organism-based; details: Human alphaherpesvirus 1, Vero, 72 h
[9] = Selectivity index, ratio of CC50 for african green monkey Vero 76 cells to EC50 for Coxsackievirus B5; type: toxicity, cell-based; details: read-out: Ratio CC50/EC50
Procedure, shortened: (§2)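 Mock-infected Vero-76 cells were tested in parallel on the same 24-well plates as the plaque assays (seeding 4 × 10^5 cells/mL, D-MEM with FBS), with serial compound dilutions at 37 °C, 5% CO2. Viability was read after 48–96 h by crystal violet staining. CC50 by linear regression; selectivity index = Vero-76 CC50/EC50 for CVB-5 or RSV.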

[10] = Selectivity index, ratio of CC50 for african green monkey Vero 76 cells to EC50 for Respiratory syncytial virus; type: toxicity, cell-based; details: read-out: Ratio CC50/EC50; procedure, shortened: as §2

SMILES | CC50 at 96 h [1] [µM] | EC50 [2] [µM] | CC50 [3] [µM] | EC50 [4] [µM] | CC50 [5] [µM] | EC50 (Yellow fever virus) [µM] | EC50 (Reovirus sp.) [µM] | CC50 [6] [µM] | EC50 (Coxsackievirus B5) [µM] | EC50 (Poliovirus 1) [µM] | EC50 [7] [µM] | EC50 [8] [µM] | EC50 (Vaccinia virus) [µM] | EC50 (Human alphaherpesvirus 1) [µM] | selectivity ratio [9] | selectivity ratio [10]
Nc1ccc(Cc2nc3cc(Cl)c(Cl)cc3[nH]2)cc1 | 71 | > 100 | 62 | 22 | 43 | > 100 | > 100 | 80 | 12 | 80 | 20 | > 100 | > 100 | > 100 | 6.67 | 4
COc1ccc(Cc2nc3cc(Cl)c(Cl)cc3[nH]2)cc1 | 29 | > 100 | 17 | > 100 | 19 | > 100 | > 100 | > 100 | > 100 | > 100 | 5 | > 100 | > 100 | > 100 |  | ≥ 20
NC(=O)c1ncn([C@@H]2O[C@H](CO)[C@@H](O)[C@H]2O)n1 [RIBAVIRIN] |  |  | > 100 | 8 | > 100 | > 100 | > 100 | > 100 | > 100 | > 100 |  | > 100 | > 100 | > 100 |  | > 14.3
O=c1cnn([C@@H]2O[C@H](CO)[C@@H](O)[C@H]2O)c(=O)[nH]1 [6-AZAURIDINE] |  |  | > 100 | > 100 | > 100 | > 100 | > 100 | 20 | > 100 | > 100 |  | > 100 |  | > 100 |  | 16.7
Clc1ccc2nc(-c3ccccc3)n([C@H]3CCCN4CCCC[C@H]34)c2c1 | 56 | > 100 | 86 | 80 | 48 | > 100 | > 100 | 90 | 14 | > 100 | 45 | > 100 | > 100 | > 100 | 6.43 | 2
Cc1ccc2nc(-c3ccc(F)cc3)n([C@H]3CCCN4CCCC[C@H]34)c2c1 | > 100 | > 100 | > 100 | > 100 | > 100 | > 100 | > 100 | > 100 | 80 | > 100 | 63 | > 100 | > 100 | > 100 | > 1.25 | > 1.59
COc1c(C)c2c(c(O)c1C/C=C(\C)CCC(=O)O)C(=O)OC2 [MYCOPHENOLIC ACID] |  |  |  | > 100 | > 100 | > 100 | > 100 | 20 | > 100 | > 100 |  |  | 2 | > 100 |  | 33.3
FC(F)(F)c1ccc2c(c1)nc(Cc1ccc(Cl)cc1)n2C[C@@H]1CCCN2CCCC[C@H]12 | 6 | > 100 | 54 | > 100 | 20 | > 100 | > 100 | > 100 | 13 | > 100 | 15 | > 100 | > 100 | > 100 | > 7.69 | > 6.67
c1ccc2c(c1)Cn1c(nc3ccccc31)-c1ccccc1-2 | 44 | > 100 | 23 | > 100 | 20 | > 100 | > 100 | 80 | > 100 | > 100 | 9 | > 100 | > 100 | > 100 |  | 8.89
Nc1ccc(Cc2nc3ccccc3[nH]2)cc1 | > 100 | > 100 | > 100 | > 100 | > 100 | > 100 | > 100 | > 100 | 17 | 58 | > 100 | > 100 | > 100 | > 100 | > 5.88 | 
FC(F)(F)c1ccc2c(c1)nc(Cc1ccccc1)n2C[C@H]1CCCN2CCCC[C@H]12 | 100 | > 100 | 28 | > 100 | 25 | > 100 | > 100 | 93 | 75 | > 100 | > 100 | > 100 | > 100 | > 100 | 1.24 | 
c1ccc(Cn2c(-c3ccccc3)nc3ccccc32)cc1 | 47 | > 100 | 54 | > 100 | 36 | > 100 | > 100 | 87 | > 100 | > 100 | 25 | > 100 | > 100 | > 100 |  | 3.48
FC(F)(F)c1ccc2[nH]c(Cc3ccc(Cl)cc3)nc2c1 | > 100 | > 100 | 16 | > 100 | 20 | > 100 | > 100 | 70 | 26 | > 100 | > 100 | > 100 | > 100 | > 100 | 2.69 | 
Nc1ccc(Cc2nc3cc(C(F)(F)F)ccc3[nH]2)cc1 | > 100 | > 100 | > 100 | > 100 | > 100 | > 100 | > 100 | > 100 | 11 | > 100 | > 100 | > 100 | > 100 | > 100 | > 9.09 | 
c1ccc2[nH]c(CC3CCCC3)nc2c1 | > 100 | > 100 | > 100 | > 100 | > 100 | > 100 | > 100 | > 100 | 21 | > 100 | > 100 | > 100 | > 100 | > 100 | > 4.76 | 
FC(F)(F)c1ccc2c(c1)nc(Cc1ccccc1)n2C[C@@H]1CCCN2CCCC[C@H]12 | > 100 | > 100 | > 100 | > 100 | 15 | > 100 | > 100 | > 100 | 10 | 60 | > 100 | > 100 | > 100 | > 100 | > 10 | 
Clc1ccc2nc(-c3ccccc3)n([C@@H]3CCCN4CCCC[C@H]34)c2c1 | > 100 | > 100 | > 100 | 40 | > 100 | > 100 | > 100 | ≥ 100 | 32 | > 100 | > 100 | > 100 | > 100 | > 100 | > 3.12 | 
